Bioassay records (PubChem BioAssay)
The list is not random: actives were taken first. Their share in the collection is about 1.5%.
RBBP9 inhibitor: inhibitors of human serine hydrolase RBBP9. AID 1515. O75884. inhibition, % at 7.94 µM. hit rate 0.2% among 220,000. recombinant RBBP9, FP-Rh probe fluorescence polarization;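 active = inhibition above the campaign mean of all tested compounds plus 3 SD, cut at about 14% in these data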
Target sequence (O75884 whole entry, looked up): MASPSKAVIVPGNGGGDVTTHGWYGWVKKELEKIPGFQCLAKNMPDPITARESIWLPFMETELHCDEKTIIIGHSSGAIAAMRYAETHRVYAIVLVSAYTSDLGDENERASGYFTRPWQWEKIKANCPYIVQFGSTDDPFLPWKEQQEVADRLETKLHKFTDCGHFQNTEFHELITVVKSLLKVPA
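Controls: DMSO-treated enzyme wells and wells lacking RBBP9 | Material: RBBP9 protein | Technique: Fluorescence polarization | Replication: Single well per compound, no replicates | Buffer or medium: Tris-NaCl-Pluronic buffer, pH 8.0 | Timing: 30 min compound preincubation, 45 min probe labeling, 25 °C | Read-out basis: Percent inhibition from mP, scaled between DMSO and no-protein wells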
EP2 modulator: EP2 receptor (human) modulation; P43116; EP2-expressing cells, cAMP HTRF FRET, PGE2 co-stimulation; induction, % at 25 µM; hit rate 0.83% among 260,000; AID 940;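 active = compounds whose cAMP rise, as percent of the full-agonist control response, exceeds 60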;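 also: rat C6 glioma line stably carrying human EP2 under a CMV promoter; the protocol text gives 20 µM as final concentration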
Target sequence (P43116 whole entry, looked up): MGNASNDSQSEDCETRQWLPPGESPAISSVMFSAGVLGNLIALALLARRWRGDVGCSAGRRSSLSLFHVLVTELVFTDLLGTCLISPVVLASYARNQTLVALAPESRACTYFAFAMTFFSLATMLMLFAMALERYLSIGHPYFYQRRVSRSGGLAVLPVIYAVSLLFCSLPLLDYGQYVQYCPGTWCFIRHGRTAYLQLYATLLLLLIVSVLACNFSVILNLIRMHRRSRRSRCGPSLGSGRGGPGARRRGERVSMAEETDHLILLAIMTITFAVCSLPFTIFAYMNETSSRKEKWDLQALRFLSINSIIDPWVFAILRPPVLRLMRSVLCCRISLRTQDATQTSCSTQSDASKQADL
ABCG2 inh: inhibitors of human ABCG2 transporter, ABCB1 counter-screen. hit rate 0.1% among 190,000. inhibition, % at 6.6 µM. IgMXP3 cells, JC-1 efflux, flow cytometry. AID 1325;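 active = inhibition above 80%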
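Test system: IgMXP3 cells (ABCG2) mixed with DDAO far-red-labelled CCRF-Adr cells (ABCB1). Reagent: JC-1 transporter substrate. Compound dosing: single test compound dose, 6.6 µM final. Times: 10 min compound exposure, 25 °C. Detection: flow cytometry of retained JC-1 fluorescence. Read-out basis: efflux inhibition in percent versus controls. Controls: nicardipine and DMSO wells.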
ABCB1 block: human ABCB1 inhibition, ABCG2 as counter-screen; P08183; inhibition, % at 6.6 µM; hit rate 0.067% among 190,000; CCRF-Adr cells, JC-1 efflux, flow cytometry; in the data active = inhibition above about 40%;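 also: higher value means more JC-1 retained so stronger ABCB1 efflux block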
PGE2 EP2 inh: inhibitors of human EP2 prostaglandin E2 receptor. P43116. C6 glioma cells expressing human EP2, cAMP TR-FRET; cells stimulated with saturating PGE2. inhibition, % at 25 µM. hit rate 0.52% among 260,000;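 active = percent inhibition above 40 after rounding to a whole number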;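 also: rat C6 glioma host cells with rolipram phosphodiesterase inhibitor present; the protocol text gives 20 µM as final concentration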
EP2 confirm: human EP2 receptor cAMP induction, negative in counter-screens; shares compounds with EP2 modulator; C6 glioma EP2 cells, cAMP HTRF induction; plus low (about EC15) PGE2 agonist; calls only at 20 µM (by protocol); hit rate 47% among 1,300; AID 1080;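 active = cAMP induction above 50% in the main assay while under 30% in all four parallel counter assays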;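 also: rat C6 glioma cells stably expressing human EP2 receptor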
Of the large screens only hits and unclear results are named; the others gave an inactive call (follow-up assays come after a bar, where shown); ! = not confirmed by another sample.

O=C(O)CSc1ccc2ccccc2n1	EP2 modulator 66.7 | EP2 confirm inactive
CC1(C(=O)N(CCc2ccccc2)CC(=O)NC2CCCC2)CC(=O)N=C2C=CC=CN21 (configuration not stated)	none (no result: RBBP9 inhibitor, ABCG2 inh, ABCB1 block)
Cc1cc2ccccn2c1C(=O)c1ccc(Cl)cc1	EP2 modulator 65 | EP2 confirm inactive
Cc1nc(SCCC(=O)O)c2ccccc2n1	EP2 modulator 82.5 | EP2 confirm inactive
COc1ccccc1CC(=O)N1CCC(O)(c2cccnc2)CC1	none (no result: RBBP9 inhibitor, ABCG2 inh, ABCB1 block, PGE2 EP2 inh)
CCCN(CCC)C(C)C(=O)NCC1(c2ccccc2)CCCC1 (configuration not stated)	EP2 modulator 74 | EP2 confirm active
CCCC(NC(=O)c1cc2c([nH]c1=O)CCCCC2)c1cccs1 (configuration not stated)	none (no result: RBBP9 inhibitor, ABCG2 inh, ABCB1 block)
O=C(CN1C(=O)[C@H]2CCCN2C(=O)c2ccccc21)NC1CCCCCC1	none (no result: RBBP9 inhibitor, ABCG2 inh, ABCB1 block)
Cc1cccc(CSc2ncnc3ccccc23)c1	EP2 modulator 71 | EP2 confirm inactive
COC(=O)c1ccc(Oc2cc(C)nc(NCc3ccccc3)n2)cc1	EP2 modulator 70 | EP2 confirm active
CCCn1c2ccccc2c2nc3ccccc3nc21	EP2 modulator 78 | EP2 confirm active
CCOC(=O)c1c(-c2cccs2)csc1NC(=O)COC(=O)c1c(C)noc1C	EP2 modulator 69 | EP2 confirm active
Cc1cc(C)c2nc(N3CCCN(C(=O)c4ccco4)CC3)c(C#N)cc2c1	EP2 modulator 70 | EP2 confirm active
Cc1cc(SCCC(=O)O)nc2ccccc12	none (no result: EP2 modulator, ABCG2 inh, ABCB1 block)
Cc1cnc(C(=O)N2CCC[C@H](CNC(=O)c3ccco3)C2)cn1	none (no result: RBBP9 inhibitor, ABCG2 inh, ABCB1 block)
Cc1ccc2cc(CN(Cc3ccco3)S(=O)(=O)c3ccccc3Cl)c(=O)[nH]c2c1	none (no result: RBBP9 inhibitor, ABCG2 inh, ABCB1 block)
CSc1nc(Nc2ccccc2)c2ccccc2n1	none (no result: RBBP9 inhibitor, ABCG2 inh, ABCB1 block)
COc1ccc(C(=O)COC(=O)C(CCSC)NS(=O)(=O)c2ccc(Cl)cc2)cc1 (configuration not stated)	EP2 modulator 70 | EP2 confirm inactive
CCCn1c(Nc2nc3ccccc3n2C)nc2ccccc21	EP2 modulator 71 | EP2 confirm inactive
O=C(O)C1C(c2ccccc2)C(C(=O)OCc2ccco2)C1c1ccccc1 (configuration not stated)	none
CCOC(=O)c1sc(NC(=O)COc2ccc(C(C)C)cc2)c(C#N)c1C	none (no result: RBBP9 inhibitor, ABCG2 inh, ABCB1 block)
CCOC(=O)c1cnc(SC)nc1Sc1ccccc1Cl	EP2 modulator 73 | EP2 confirm inactive
CNC(=O)C1CCN(S(=O)(=O)c2ccc(OC)c(C)c2)CC1	none (no result: RBBP9 inhibitor, ABCG2 inh, ABCB1 block)
Cc1ccc(CSc2nc3ccccc3cc2C=O)cc1	EP2 modulator 71 | EP2 confirm inactive
COC(=O)c1ccc(Oc2nc(C)cc(Oc3ccccc3)n2)cc1	none
O=c1c2ccccc2c(-c2ccccc2)nn1Cc1c(Cl)cccc1Cl	EP2 modulator 85 | EP2 confirm active
CCCn1c(CN2CCC(O)(c3ccc(C)cc3)CC2)nc2ccccc21	none (no result: RBBP9 inhibitor, ABCG2 inh, ABCB1 block)
O=C(c1cccs1)N1N=C(c2ccccc2)CC1c1ccccc1O (configuration not stated)	none
CCn1ncc(CN(Cc2ccc3c(c2)OCO3)CC2CCCO2)c1C (configuration not stated)	none (no result: RBBP9 inhibitor, ABCG2 inh, ABCB1 block)
Cc1cc(-c2sccc2C)nc(-n2cccc2)n1	EP2 modulator 75 | EP2 confirm active
CCOC(=O)c1cnc(SC)nc1NCCOC	none
O=C(CSc1nnc(CNc2ccc(F)cc2)n1Cc1ccccc1)NCc1ccccc1	none
Cc1cc(-c2cncnc2C2CCCN(C(=O)c3cc(C(C)C)[nH]n3)C2)on1 (configuration not stated)	none (no result: RBBP9 inhibitor, ABCG2 inh, ABCB1 block, PGE2 EP2 inh)
Cc1ccc2[nH]c3nc(SCC(=O)Nc4sc(C)c(C)c4C#N)nnc3c2c1	none (no result: RBBP9 inhibitor, ABCG2 inh, ABCB1 block)
CCC1(CC)Cc2ccccc2-c2nc(NCCO)[nH]c(=O)c21	EP2 modulator 69! | EP2 confirm inactive
COc1cc(C)c2c(c1C=O)Oc1c(c(C)c(O)c3c1C(O)OC3=O)OC2=O (configuration not stated)	none
CCC(=O)Nc1ccc(NC(=O)CCn2nnc3ccccc32)cc1	none (no result: RBBP9 inhibitor, ABCG2 inh, ABCB1 block)
COc1cccc(C2=NN(C(=O)c3cccs3)C(O)(C(F)(F)F)C2)c1 (configuration not stated)	EP2 modulator 85.7 | EP2 confirm active
CCC(c1nnnn1Cc1ccc(OC)cc1)N(Cc1cc2cccc(C)c2[nH]c1=O)C1CCCC1 (configuration not stated)	none (no result: RBBP9 inhibitor, ABCG2 inh, ABCB1 block)
COc1ccc(-c2nnc(N3CCCCC3)c3ccccc23)cc1	none
Cc1ccccc1OCc1nc2ccccc2c(=O)n1/N=C/c1ccco1	EP2 modulator 67 | EP2 confirm inactive
COC(=O)c1c(NC(=O)/C=C/C(=O)O)sc2c1CCCC2	none (no result: RBBP9 inhibitor, ABCG2 inh, ABCB1 block)
CCOC(=O)c1c(CC(C)C)csc1/N=C/C1C(=O)CCCC1=O	EP2 modulator 68 | EP2 confirm inactive
CCOc1ccc(OCC)c(NC(=O)CN2CCN(c3cc(C)ccc3C)CC2)c1	EP2 modulator 78 | EP2 confirm active
O=C(c1cc(-c2ccccn2)nc2ccc(Br)cc12)N1CCc2ccccc2C1	EP2 modulator 66 (no result: PGE2 EP2 inh) | EP2 confirm inactive
CCOC(=O)C1=C(CC)OC(N)=C(C#N)C1c1ccsc1 (configuration not stated)	none | EP2 confirm inactive
O=C(/C=C/Nc1ccccc1O)c1ccco1	none (no result: ABCG2 inh, ABCB1 block)
Cc1ccc(NC(=O)CSc2nc(-c3ccco3)c(C#N)c(=O)[nH]2)cc1	none (no result: RBBP9 inhibitor, ABCG2 inh, ABCB1 block)
Cc1ccc2c(c1)NC(C(C)(C)C)CO2 (configuration not stated)	none
CCOc1cccc(CNc2ccc(O)cc2)c1OCc1ccc(Cl)cc1	EP2 modulator 77.4 | EP2 confirm active
CSc1ccccc1NC(=O)COc1ccc(Cl)cc1C	EP2 modulator 67 | EP2 confirm active
O=C(c1cc(-c2ccccn2)nc2ccc(Br)cc12)N1CCN(S(=O)(=O)c2ccccc2)CC1	none
CCOC(=O)c1c(NC(=O)c2ccc(Cl)s2)sc(C)c1C	none (no result: RBBP9 inhibitor, EP2 modulator, ABCG2 inh, ABCB1 block)
CCOc1nc2cccc(C(=O)OC(C)OC(=O)OC3CCCCC3)c2n1Cc1ccc(-c2ccccc2-c2nn[nH]n2)cc1 (configuration not stated)	none (no result: RBBP9 inhibitor, ABCG2 inh, ABCB1 block) | EP2 confirm inactive
CCOC(=O)c1c(NC(=O)c2ccncc2)sc(C)c1C	EP2 modulator 74 | EP2 confirm active
